pKa and logP data for one compound are collected here from ChEMBL document CHEMBL1133005, “Improving the oral bioavailability of the iron chelator HBED by breaking the symmetry of the intramolecular H-bond network” (J Med Chem, 2000).

What all share (assay type): physicochemical
Series [1] can be described thus: Evaluated for ionization constant (pKa4) by titrations performed in presence of a MeOH and at a dielectric constant of 62. As to conditions: MeOH cosolvent; read-out: pKa4. A digest of the protocol:
(§1)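 pH-metric titration in mixed water/cosolvent media (MeOH or EtOH, depending on the ligand) at several cosolvent proportions, each proportion setting the dielectric constant. Electrode calibrated with pH 7.00 phosphate buffer and standardized after a blank titration by a nonlinear semiempirical fit. Readings were converted to pcH to give concentration-scale constants.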

The nature of series [2]: Partition coefficient (logP) (cyclohexane). A digest of the protocol:
(§2)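 Free-ligand partition coefficients are measured by the pH-metric technique. This uses two linked titrations: a normal aqueous titration, then a two-phase titration in the presence of the partition solvent.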

The nature of series [3]: Evaluated for ionization constant (pKa2) by titrations performed in presence of a MeOH and at a dielectric constant of 62. The settings on record: MeOH cosolvent, dielectric constant 62; read-out: pKa2. A digest of the protocol:
as §1

Series [4] can be described thus: Evaluated for ionization constant (pKa4) by titrations performed in presence of a MeOH and at a dielectric constant of 56. As to conditions: MeOH cosolvent; read-out: pKa4. A digest of the protocol:
as §1

A short description of series [5]: Evaluated for ionization constant (pKa3) by titrations performed in presence of a MeOH and at a dielectric constant of 62. As to conditions: MeOH cosolvent; read-out: pKa3. A digest of the protocol: as §1
A short description of series [6]: Evaluated for ionization constant (pKa4) by titrations performed using the method of Yasuda and Shedlovsky. As to conditions: read-out: pKa4. The gist of the method: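 Potentiometric pH titration. The electrode is calibrated with pH 7.00 phosphate buffer. A blank titration before each set standardizes the electrode by a nonlinear semiempirical equation, and readings are converted to the concentration scale pcH = −log[H+]. Runs use varying amounts of MeOH or EtOH cosolvent, and aqueous pKa values are extrapolated by the Yasuda–Shedlovsky method. Low pKa values (pH < 2) are determined by spectrophotometric titration.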

Series [7] is described as follows: Evaluated for ionization constant (pKa1) by titrations performed in presence of a MeOH and at a dielectric constant of 62. As to conditions: MeOH cosolvent, dielectric constant 62; read-out: pKa1. The gist of the method:
as §1

A short description of series [8]: Evaluated for ionization constant (pKa2) by titrations performed using method of Yasuda and Shedlovsky. The settings on record: read-out: pKa2. The gist of the method: (§3)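 Aqueous constants were extrapolated by the Yasuda–Shedlovsky method from pH-metric titrations run at several MeOH or EtOH cosolvent levels. Electrode calibrated with pH 7.00 phosphate buffer and standardized after a blank titration. Values are expressed on the pcH (-log[H+]) concentration scale.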

Series [9] in a line: Evaluated for ionization constant (pKa1) by titrations performed using method of Yasuda and Shedlovsky. As to conditions: read-out: pKa1. A digest of the protocol: as §3
The nature of series [10]: Partition coefficient (logP). As to conditions: octanol/water. A digest of the protocol:
as §2

Series [11] in a line: Evaluated for ionization constant (pKa1) by titrations performed in presence of a MeOH and at a dielectric constant of 56. As to conditions: MeOH cosolvent, dielectric constant 56; read-out: pKa1. A digest of the protocol:
as §1

Series [12] in a line: Evaluated for ionization constant (pKa2) by titrations performed in presence of a MeOH and at a dielectric constant of 49. As to conditions: MeOH cosolvent, dielectric constant 49; read-out: pKa2. The gist of the method:
as §1

Series [13] can be described thus: Evaluated for ionization constant (pKa4) by titrations performed in presence of a MeOH and at a dielectric constant of 49. The settings on record: MeOH cosolvent; read-out: pKa4. A digest of the protocol:
as §1

A short description of series [14]: Evaluated for ionization constant (pKa3) by titrations performed in presence of a MeOH and at a dielectric constant of 49. The settings on record: MeOH cosolvent; read-out: pKa3. A digest of the protocol: as §1
A short description of series [15]: Evaluated for ionization constant (pKa2) by titrations performed in presence of a MeOH and at a dielectric constant of 56. As to conditions: MeOH cosolvent, dielectric constant 56; read-out: pKa2. The gist of the method:
as §1

Series [16] in a line: Evaluated for ionization constant (pKa3) by titrations performed using the method of Yasuda and Shedlovsky. The settings on record: read-out: pKa3. A digest of the protocol:
as §3

Series [17] is described as follows: Evaluated for ionization constant (pKa3) by titrations performed in presence of a MeOH and at a dielectric constant of 56. The settings on record: MeOH cosolvent; read-out: pKa3. A digest of the protocol: as §1

What is called logP is the decadic logarithm of the partition coefficient of the neutral form, usually between octanol and water. A low value points to lower lipophilicity. With `COC(=O)CN(CCN(CC(=O)OC)Cc1ccccc1O)Cc1ccccc1O`, the pKa was determined as 1.1 in series [1]; 11.3 in [3]; 0.82 in series [4]; 5.58 in [5]; 1.4 in [6]; 12.6 in series [7]. In addition, the pKa in series [8] came to 10.9; in [9], 12.2; in series [11], 12.9; in series [12], 11.9; in [13], 0.69; in series [14], 5.4. In addition, the values for the pKa in [15], in series [16] and in series [17] were 11.6, 5.7 and 5.46, respectively. Also, the logP in series [2] came to 2.11; in series [10], 2.86.
